# Source: ChEMBL document CHEMBL4251713, “Bioassay- and Chemistry-Guided Isolation of Scalemic Caged Prenylxanthones from the Leaves of Garcinia bracteata” (2018)
# Where a name gives a salt, the structure may show the parent alone.
# Experiments:
# [1] = test system: HL-60; assay: Growth inhibition of human HL60 cells measured after 3 days by trypan blue assay; assay type: functional; conditions: HL-60, 72 h
# In short: (§1)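 Human leukemia cells exposed to compound for 3 days. Growth assessed by trypan blue method with total cell counts, and inhibition calculated relative to untreated control cells. GI50 taken as the concentration giving 50% growth inhibition. Doxorubicin hydrochloride and gambogic acid included as positive controls.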
# [2] = test system: K562; assay: Growth inhibition of human K562 cells measured after 3 days by trypan blue assay; assay type: functional; conditions: K562, 72 h; in short: as §1
SMILES,GI50 [1] [µM],GI50 [2] [µM]
C=CC(C)(C)c1c(O)cc(O)c2c1O[C@]13[C@H](C2=O)[C@@H](OC)[C@@H]2C[C@H]1C(C)(C)O[C@@]3(/C=C/C(C)(C)O)C2=O,8.8,3.8
CC(C)=CCC12OC(C)(C)C3CC4(Oc5c(c(O)cc6c5C(C)(C)[C@@H](C)O6)C(=O)C4=CC31)C2=O (some centres undefined),0.7,1.7
C=CC(C)(C)c1c(O)cc(O)c2c1OC13C(=CC4CC1C(C)(C)OC3(CC=C(C)C)C4=O)C2=O (centres undefined),0.4,1
CC(C)=CC[C@@]12OC(C)(C)[C@H]3C[C@H](C=C4C(=O)c5c(O)cc6c(c5O[C@]431)C(C)(C)[C@H](CO)O6)C2=O,1.1,2.1
C=CC(C)(C)c1c(O)cc(OC)c2c1OC13C(C2=O)[C@@H](OC)[C@@H]2C[C@H]1C(C)(C)O[C@@]3(CC=C(C)C)C2=O (some centres undefined),3.4,1.6
CC(C)=CC[C@@]12OC(C)(C)[C@H]3C[C@H](C=C4C(=O)c5c(O)cc6c(c5O[C@]431)C(C)(C)[C@@H](C)O6)C2=O,1.2,2.1
C=CC(C)(C)c1c(OC)cc(O)c2c1OC13C(=CC4CC1C(C)(C)OC3(CC=C(C)C)C4=O)C2=O (centres undefined),0.2,0.8
C=CC(C)(C)c1c(O)cc(O)c2c1O[C@]13[C@H](C2=O)[C@@H](OCC)[C@@H]2C[C@H]1C(C)(C)OC3(CC=C(C)C)C2=O,4.5,2.1
C=CC(C)(C)c1c(OC)cc(O)c2c1OC13CC4C(C=C1C2=O)C(CC=C(C)C)(OC4(C)C)C3=O (centres undefined),1,1.5
C=CC(C)(C)c1c(O)cc(O)c2c1O[C@]13CC4[C@H]([C@@H](OC)C1C2=O)[C@@](CC=C(C)C)(OC4(C)C)C3=O (some centres undefined),6.5,3.5
CC(C)=CC[C@@]12OC(C)(C)[C@H]3C[C@H](C=C4C(=O)c5c(O)cc6c(c5O[C@]431)C(C)(C)[C@@H](CO)O6)C2=O,1.1,2.1
C=CC(C)(C)c1c(O)cc(O)c2c1OC13CC4C(C=C1C2=O)C(CC=C(C)C)(OC4(C)C)C3=O (centres undefined),0.8,1.3
CC(C)=CC[C@@]12OC(C)(C)C3C[C@H](C=C4C(=O)c5c(O)cc6c(c5O[C@]431)C(C)(C)[C@H](C)O6)C2=O,1.9,3.6
C=CC(C)(C)c1c(O)cc(O)c2c1O[C@]13C(C2=O)[C@@H](OC)[C@@H]2C[C@H]1C(C)(C)O[C@@]3(CC=C(C)C)C2=O (some centres undefined),7.3,3.4
CC(C)=CCC12OC(C)(C)C3CC4(Oc5c(c(O)cc6c5C(C)(C)[C@H](C)O6)C(=O)C4=CC31)C2=O (some centres undefined),0.9,1.6
COc1cccc2c1C(=O)c1c(O)c3c(c(O)c1C2=O)C[C@@](O)(C(=O)CO)C[C@@H]3O[C@H]1C[C@H](N)[C@H](O)[C@H](C)O1 [DOXORUBICIN HYDROCHLORIDE],0.02,0.02
CC(C)=CCC[C@]1(C)C=Cc2c(O)c3c(c(CC=C(C)C)c2O1)O[C@]12C(=C[C@@H]4C[C@H]1C(C)(C)O[C@@]2(C/C=C(/C)C(=O)O)C4=O)C3=O [GAMBOGIC ACID],0.3,0.6
